pIC50: −log10 of the molar value.
Tests used:
[1] = system: Mycobacterium tuberculosis H37Rv; experiment: Microplate alamar blue assay; assay type: cell-based; details: MABA, 7 days, unit as printed mg mL^−1
A549 cell line = experiment: MTT-based cytotoxicity on lung cancer cell line; parameters: species or system human
How it was run: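 A549 lung cancer cells were exposed to test compounds for 24 h, with cisplatin as the reference. Viability was measured by MTT: viable cells reduce the dye to formazan crystals, which are dissolved in solvent and read at 570 nm. IC50 is the half-maximal inhibitory concentration.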

InhA enzyme = InhA enzyme (Mycobacterium tuberculosis, UniProt P9WGR1); experiment: InhA enzyme inhibition assay; assay type: biochemical, M. tuberculosis; details: for inhibition at 50 µM: read-out: % inhibition InhA at 50 μM of inhibitor
[2] = system: mouse macrophage cell line (RAW 264.7); details: RAW 264.7, 48 h, MTT

InhA enzyme, sequence (P9WGR1 whole entry, looked up): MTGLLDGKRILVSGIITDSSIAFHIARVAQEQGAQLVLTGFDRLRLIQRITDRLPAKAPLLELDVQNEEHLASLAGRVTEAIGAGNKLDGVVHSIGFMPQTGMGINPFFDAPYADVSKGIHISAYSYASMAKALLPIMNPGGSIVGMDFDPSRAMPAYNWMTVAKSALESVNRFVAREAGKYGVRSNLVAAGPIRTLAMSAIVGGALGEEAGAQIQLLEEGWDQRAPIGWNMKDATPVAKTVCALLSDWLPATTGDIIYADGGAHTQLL

1-(4-(1H-Pyrrol-1-yl)phenyl)-6-(4-(dimethyl amino)phenyl)hexa-2,5-dien-1-one [Compound 3v]
MIC values [1]: 25 mg/mL

1-(4-(1H-Pyrrol-1-yl)phenyl)-6-phenylhexa-2,5-dien-1-one [Compound 3r]
MIC values [1]: >25 mg/mL

4-(4-(1H-Pyrrol-1-yl)phenyl)-6-(furan-3-yl)pyrimidin-2-amine [Compound 4b]
MIC values [1]: 25 mg/mL

N.N.[Cl][Pt][Cl] [Cisplatin, reference compound]
pIC50 (A549 cell line; A549, MTT): 5.00

CC(C)c1ccc(C=CC(=O)c2ccc(-n3cccc3)cc2)cc1 [Compound 3k, 1-(4-(1H-Pyrrol-1-yl)phenyl)-3-(4-isopropylphenyl)prop-2-en-1-one]
inhibition at 50 µM (InhA enzyme): 36%
% Toxicity at 25 μg mL^−1 [2]: 30.1%

O=C(C=Cc1cccs1)c1ccc(-n2cccc2)cc1 [Compound 3l, 1-(4-(1H-Pyrrol-1-yl)phenyl)-3-(thiophen-2-yl)prop-2-en-1-one]
inhibition at 50 µM (InhA enzyme): 36%
% Toxicity at 25 μg mL^−1 [2]: 26.6%

COc1ccc(-c2cc(-c3ccc(-n4cccc4)cc3)nc(N)n2)c(OC)c1 [Compound 4c, 4-(4-(1H-Pyrrol-1-yl)phenyl)-6-(2,4-dimethoxyphenyl)pyrimidin-2-amine]
pIC50 (A549 cell line; Homo sapiens, A549): 4.26
inhibition at 50 µM (InhA enzyme): 16%
% Toxicity at 25 μg mL^−1 [2]: 25.80%

COc1ccc(-c2cc(-c3ccc(-n4cccc4)cc3)nc(N)n2)cc1 [Compound 4g, 4-(4-(1H-Pyrrol-1-yl)phenyl)-6-(4-methoxyphenyl)pyrimidin-2-amine]
pIC50 (A549 cell line; Homo sapiens, A549): 4.31
inhibition at 50 µM (InhA enzyme): 36%
% Toxicity at 25 μg mL^−1 [2]: 19.09%

Nc1nc(-c2ccc(-n3cccc3)cc2)cc(-c2ccc(Cl)cc2Cl)n1 [Compound 4h, 4-(4-(1H-Pyrrol-1-yl)phenyl)-6-(2,4-dichlorophenyl)pyrimidin-2-amine]
pIC50 (A549 cell line; Homo sapiens, A549): 3.98
inhibition at 50 µM (InhA enzyme): < 5%
% Toxicity at 25 μg mL^−1 [2]: 26.80%

CC(C)c1ccc(-c2cc(-c3ccc(-n4cccc4)cc3)nc(N)n2)cc1 [Compound 4k, 4-(4-(1H-Pyrrol-1-yl)phenyl)-6-(4-isopropylphenyl)pyrimidin-2-amine]
pIC50 (A549 cell line; Homo sapiens, A549): 3.91
inhibition at 50 µM (InhA enzyme): 10%
% Toxicity at 25 μg mL^−1 [2]: 28.90%

COc1cccc(-c2cc(-c3ccc(-n4cccc4)cc3)nc(N)n2)c1O [Compound 4u, 2-(6-(4-(1H-Pyrrol-1-yl)phenyl)-2-aminopyrimidin-4-yl)-6-methoxyphenol]
% inhibition InhA at 50 μM of inhibitor (InhA enzyme; 50 μM inhibitor): no inhibition
inhibition at 50 µM (InhA enzyme): < 5%
% Toxicity at 25 μg mL^−1 [2]: 19.10%
